Laboratory results as given in article PMC6896334 (Cell reports, 2019).
Values belong to the compound of their own block, whether it stands above or below them. Residues, ends and D or L forms follow the SMILES beside them. *: point of attachment. Cbz = O=C(OCc1ccccc1)*

Columns and labels:
E47 = target: T1, E47 (Homo sapiens, UniProt P15923); assay: UV crosslinking of AGX51-XL2 to E47 and mass spectrometry; assay type: binding; settings: data not shown
T1 sequence (P15923 1-651 isoform P15923-2): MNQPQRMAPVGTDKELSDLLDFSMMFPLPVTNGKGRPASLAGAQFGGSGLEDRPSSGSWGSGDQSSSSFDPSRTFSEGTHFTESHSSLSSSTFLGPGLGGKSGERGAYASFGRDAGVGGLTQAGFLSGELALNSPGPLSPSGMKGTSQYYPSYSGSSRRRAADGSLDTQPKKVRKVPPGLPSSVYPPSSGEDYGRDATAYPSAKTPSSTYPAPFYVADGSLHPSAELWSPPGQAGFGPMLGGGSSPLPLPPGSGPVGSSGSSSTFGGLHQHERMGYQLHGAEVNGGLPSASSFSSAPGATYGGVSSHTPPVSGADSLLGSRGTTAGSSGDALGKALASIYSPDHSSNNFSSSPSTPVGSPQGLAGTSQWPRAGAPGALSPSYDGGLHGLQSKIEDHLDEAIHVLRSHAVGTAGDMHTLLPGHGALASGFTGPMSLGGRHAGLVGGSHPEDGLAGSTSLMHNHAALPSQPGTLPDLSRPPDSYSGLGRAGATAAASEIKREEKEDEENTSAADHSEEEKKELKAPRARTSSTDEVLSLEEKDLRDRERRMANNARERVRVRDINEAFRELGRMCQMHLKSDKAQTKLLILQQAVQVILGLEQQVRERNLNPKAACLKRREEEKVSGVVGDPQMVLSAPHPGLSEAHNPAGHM

Id1 (59–104) = target: T2, Id1 (59–104) (Mus musculus, UniProt P20067); assay: UV crosslinking of AGX51-XL2 to purified Id1 and mass spectrometry; assay type: binding; settings: UV light 20 minutes
T2 sequence (P20067 59-104): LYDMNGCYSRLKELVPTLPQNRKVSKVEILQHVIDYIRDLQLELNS
Summary of the method: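 Purified Id1 (aa 59–104, 1 µg) was mixed in the dark with 19.7 ng of a benzophenone photoreactive test-compound analog in DMSO and UV-irradiated for 20 min, with a no-UV control. Samples were run in the dark on a 15% denaturing gel and silver stained. Bands were excised for mass spectrometry.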

HCT116 cells = assay: HCT116 cell viability; assay type: cell-based, human; settings: cell-based assays (HCT116 and 4T1)
Summary of the method: (§1)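 MTT viability: cells seeded at 5000/well and left overnight, then exposed to the test compound for 24 h. MTT (5 mg/mL) was added for 4 h, medium removed and formazan dissolved in DMSO. Absorbance was read at 570 nm.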

Id1 [1] = target: T3, Id1 (Mus musculus, UniProt P20067); assay: Western blot for Id1 in 4T1 cells; assay type: cell-based; settings: 4T1, 0–20 μM AGXA, 24 h
T3 sequence (P20067 1-148 isoform P20067-2): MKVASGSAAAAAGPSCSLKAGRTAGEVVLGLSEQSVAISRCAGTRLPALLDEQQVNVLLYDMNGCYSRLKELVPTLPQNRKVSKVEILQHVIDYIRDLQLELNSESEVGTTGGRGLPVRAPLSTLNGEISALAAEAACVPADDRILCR
Summary of the method: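 4T1 cells were treated 24 h, collected by trypsinization, washed in PBS and lysed in sucrose/Tris pH 8.0/400 mM NaCl/MgCl2/0.5% NP40 buffer with protease inhibitors. Id1 immunoblots were quantified from 700 and 800 channel intensities, blank-subtracted and normalized to tubulin; IC50 reported from blots.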

[2] = tested on: choroidal neovascularization; assay: Laser-induced choroidal neovascularization; assay type: in vivo, mouse; settings: intravitreal 1 μg dose, day 14
Summary of the method: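 Female C57BL/6 mice aged 4–6 weeks had laser rupture of Bruch's membrane at three sites per eye. Test compounds (1 or 5 µg) or DMSO were given intravitreally. At day 14, choroidal flat mounts were stained with FITC-Griffonia simplicifolia lectin, and CNV area was measured by fluorescence image analysis by an observer masked to group.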

[3] = target: T4, NanoLuc luciferase ID1 fusion protein (Homo sapiens, UniProt P41134); assay: NanoBRET target engagement assay in permeabilized 293T cells; assay type: binding
T4 sequence (P41134 1-155): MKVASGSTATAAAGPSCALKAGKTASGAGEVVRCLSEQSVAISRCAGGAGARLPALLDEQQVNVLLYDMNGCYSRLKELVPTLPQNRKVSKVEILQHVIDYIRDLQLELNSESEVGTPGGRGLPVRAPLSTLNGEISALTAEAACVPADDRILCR
Summary of the method: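 293T cells transfected with an N-terminal NanoLuc–ID1 fusion construct and plated 24 h later. Cells received 2 µM fluorescent tracer plus 0–60 µM competitor, then were permeabilised with digitonin (50 µg/mL). NanoBRET Nano-Glo substrate was added and the BRET ratio read, following the kit protocol for intracellular target engagement.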

Id1 [4] = target: T3, Id1; assay: Circular dichroism; assay type: binding; settings: AGX51 0–50 μM; AGXA 0–110 μM in DMSO
ID1, ID2, ID3, and ID4 = assay: Western blot for ID proteins in HCT116 cells; assay type: cell-based, human; settings: HCT116, 0–10 μM AGXA, 24 h
Cell viability assays = assay type: cell-based; settings: data not shown
Summary of the method: as §1

Id1-E47 interaction = target: T5, Id1-E47 interaction (Mus musculus, UniProt P20067); assay: In vitro electrophoretic mobility shift assay; assay type: biochemical; settings: data not shown
T5 sequence (P20067 1-148 isoform P20067-2): T3 sequence (P20067 1-148 isoform P20067-2)
Summary of the method: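 Bacterially purified full-length E47 was mixed with a 32P-labelled E-box probe from the muscle creatine kinase enhancer, plus BSA, DTT, poly dI-dC, salmon sperm DNA and HeLa nuclear extract, with or without purified full-length Id1. Test compounds in DMSO (or DMSO alone) were added at rising concentrations for 30 min. Complexes were resolved on 5% native PAGE and autoradiographed.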

Id proteins = assay: Degradation of Id proteins in cells; assay type: cell-based; settings: data not shown
FLAG-ID1 = target: T6, FLAG-ID1 (Homo sapiens, UniProt P41134); assay: Ubiquitylation assay in HCT116 and U87 glioma cells; assay type: cell-based; settings: 60 μM AGX51 2 h, then 20 μM MG132 for 6 h
T6 sequence (P41134 1-155): T4 sequence (P41134 1-155)
Summary of the method: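 HCT116 cells co-transfected with FLAG-tagged ID1 and HA-ubiquitin. After 36 h they were exposed to 60 µM test compound for 2 h, then 20 µM MG132 for a further 6 h. Cells were washed in ice-cold PBS, lysed in TBS (50 mM Tris pH 8.0, 150 mM NaCl) containing 2% SDS, and boiled for 10 min.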

- reduction in IC50 values relative to AGX51 (HCT116 cells): ~4 fold
- competition with the AGX51 tracer (BRET ratio) ([3]; 2 μM AGX51 tracer, 0–60 μM competitor, 50 μg/mL digitonin): more efficiently
- effect on Id1 secondary structure (CD spectra) (Id1 [4]): greater activity than AGX51
Compound: 6-chloro-2-methyl-N-(4-propoxyphenyl)quinolin-4-amine hydrochloride [AGXA]
- Id1 protein levels relative to AGX51 (Id1 [1]): reduced Id protein levels at lower concentrations than AGX51
- area of CNV, AGXA compared with AGX51 [2]: worked better than AGX51
- ID1 protein levels relative to AGX51 (ID1, ID2, ID3, and ID4): reduced Id protein levels at lower concentrations than AGX51

- concentrations required to perturb Id1 in the EMSA assay, relative to AGX51 (Id1-E47 interaction): higher concentrations
Compound: CC(C)c1ccc(NNC(=O)c2cc3ccccc3s2)cc1 [AGX8, N’-(4-isopropylphenyl)benzo[b]thiophene-2-carbohydrazide]
- IC50 in cell viability assays, relative to AGX51 (Cell viability assays): higher IC50
- concentrations required to degrade Id proteins in cells, relative to AGX51 (Id proteins): higher concentrations

- ID1 ubiquitylation (FLAG-ID1): ID1 ubiquitylation was observed
Compound: CC(C)C[C@@H](C=O)NC(=O)[C@H](CC(C)C)NC(=O)[C@H](CC(C)C)NC(=O)OCc1ccccc1 [MG132] (Cbz-Leu-Leu-Leu-aldehyde)

Second part, the compound before the results:

Compound: O=C(NCCC(c1ccccc1)c1ccccc1)c1ccc(C(=O)c2ccccc2)cc1 [AGX51-XL2, 4-benzoyl-N-(3,3-diphenylpropyl)bezamide]
- covalent binding to E47 (E47): nor was there evidence of AGX51-XL2 binding to E47
- covalent binding to Id1 after UV exposure (Id1 (59–104)): covalently binding to Id1 at six residues (V73, P74, T75, P77, Q78, and R80)

Compound: COc1ccccc1C(CCN(Cc1ccccc1)C(=O)CCOCCOCCNC(=O)CCC1=[N+]2C(=Cc3ccc(-c4ccc[nH]4)n3[B-]2(F)F)C=C1)c1ccc2c(c1)OCO2 (stereo not shown) [AGX51 tracer, 3-(17-(benzo[d][1,3]dioxol-5-yl)-14-benzyl-17-(2-methoxyphenyl)-3,13-dioxo-7,10-dioxa-4,14-diazaheptadecyl)-5,5-difluoro-7-(1H-pyrrol-2-yl)-5H-5λ4-dipyrrolo[1,2-c:2’,1’-f][1,3,2]diazaborinin-4-ium]
- BRET ratio ([3]; tracer 0–4 μM, digitonin-permeabilized 293T cells): dose-dependent increase in the BRET ratio
